Source: ChEMBL document CHEMBL2157870 (J Med Chem, 2012)
≈ marks a conversion by molar mass, not a printed value.

Tests used:
Raji = experiment: Cytotoxicity against human Raji cells at 25 uM after 72 hrs by celltiter-glo assay; assay type: cell-based
Mus musculus [1] = experiment: Apparent volume of distribution during terminal phase in CD1 mouse at 500 mg/kg, po; assay type: ADME, organism-based; parameters: dose 500 mg/kg, route oral; conditions: mouse, in vivo
Summary of the method: (§1)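 Female CD-1 mice, 8 weeks old, were given a single oral gavage dose as a suspension in 0.5% methylcellulose in sterile water. Blood was taken from three mice per time point (5 min–24 hr) into K3EDTA and processed to plasma. After acetonitrile protein precipitation, samples were analysed by LC-MS/MS with a warfarin internal standard. Noncompartmental analysis used linear-up/log-down trapezoidal AUC and at least three non-zero concentrations after Tmax.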

Mus musculus [2] = experiment: Cmax in CD1 mouse at 20 mg/kg, po; assay type: ADME, organism-based; parameters: dose 20 mg/kg, route oral; conditions: in vivo; summary of the method: as §1
HEK293 = experiment: Cytotoxicity against human HEK293 cells at 25 uM after 72 hrs by celltiter-glo assay; assay type: cell-based; conditions: hek293, 72 h
[3] = Apparent volume of distribution during terminal phase in CD1 mouse at 200 mg/kg, po; assay type: ADME, organism-based; parameters: dose 200 mg/kg, route oral; conditions: in vivo, read-out: Vz/F; summary of the method: as §1
Mus musculus [4] = experiment: Tmax in CD1 mouse at 500 mg/kg, po; assay type: ADME, organism-based; parameters: dose 500 mg/kg, route oral; conditions: in vivo; summary of the method: as §1
CYP2D6 [5] = molecular target: T1, CYP2D6 (Homo sapiens, UniProt P10635); experiment: Inhibition of CYP2D6 in human liver microsomes at 1 uM after 20 mins by LC-MS/MS analysis relative to control; values are per cent of control
Plasmodium falciparum [6] = experiment: Antimalarial activity against Plasmodium falciparum K1 after 72 hrs by MSF assay; assay type: functional, organism-based; conditions: K1, 72 h
Mus musculus [7] = experiment: AUC (0 to infinity) in CD1 mouse at 200 mg/kg, po; assay type: ADME, organism-based, Plasma; parameters: time infinity, dose 200 mg/kg, route oral; conditions: in vivo; summary of the method: as §1
[8] = Solubility of the compound in PBS at 10 mM after 18 hrs by UV spectroscopic analysis; assay type: physicochemical
BJ = experiment: Cytotoxicity against human BJ cells at 25 uM after 72 hrs by celltiter-glo assay; assay type: cell-based
Mus musculus [9] = experiment: Cmax in CD1 mouse at 200 mg/kg, po; assay type: ADME, organism-based; parameters: dose 200 mg/kg, route oral; conditions: in vivo; summary of the method: as §1
Mus musculus [10] = experiment: Tmax in CD1 mouse at 200 mg/kg, po; assay type: ADME, organism-based; parameters: dose 200 mg/kg, route oral; conditions: in vivo; summary of the method: as §1
Mus musculus [11] = experiment: AUC (0 to infinity) in CD1 mouse at 20 mg/kg, po; assay type: ADME, organism-based, Plasma; parameters: time infinity, dose 20 mg/kg, route oral; conditions: in vivo; summary of the method: as §1
CYP2D6 [12] = molecular target: T1, CYP2D6; experiment: Inhibition of CYP2D6 in human liver microsomes at 10 uM after 20 mins by LC-MS/MS analysis relative to control; values are per cent of control
Mus musculus [13] = experiment: AUC (0 to infinity) in CD1 mouse at 500 mg/kg, po; assay type: ADME, organism-based, Plasma; parameters: time infinity, dose 500 mg/kg, route oral; conditions: in vivo; summary of the method: as §1
Plasmodium falciparum [14] = experiment: Antimalarial activity against Plasmodium falciparum 3D7 after 72 hrs by MSF assay; assay type: functional, organism-based; conditions: 3D7, 72 h
Mus musculus [15] = experiment: Cmax in CD1 mouse at 500 mg/kg, po; assay type: ADME, organism-based; parameters: dose 500 mg/kg, route oral; conditions: in vivo; summary of the method: as §1
Mus musculus [16] = experiment: Tmax in CD1 mouse at 20 mg/kg, po; assay type: ADME, organism-based; parameters: dose 20 mg/kg, route oral; conditions: in vivo; summary of the method: as §1
[17] = Permeability of the compound at 10 uM at pH 7.4 by PAMPA; assay type: ADME; conditions: pH 7.4, 10 µM
Summary of the method: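 PAMPA: diluted compound in system solution buffer at pH 7.4 was placed in the donor well over a GIT-lipid-painted membrane, with acceptor solution buffer in the acceptor well. The sandwich was stirred for 30 min with the aqueous boundary layer set to 40 μm. Triplicate.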

[18] = Apparent volume of distribution during terminal phase in CD1 mouse at 20 mg/kg, po; assay type: ADME, organism-based; parameters: dose 20 mg/kg, route oral; conditions: CD1, mouse, in vivo, read-out: Vz/F; summary of the method: as §1
HepG2 = experiment: Cytotoxicity against human HepG2 cells at 25 uM after 72 hrs by celltiter-glo assay; assay type: cell-based; conditions: hepg2, 72 h
[19] = molecular target: T2, ATP-sensitive inward rectifier potassium channel 11 (Homo sapiens, UniProt Q14654); experiment: Inhibition of Kir6.2 by patch clamp assay
T2 sequence (Q14654 whole entry): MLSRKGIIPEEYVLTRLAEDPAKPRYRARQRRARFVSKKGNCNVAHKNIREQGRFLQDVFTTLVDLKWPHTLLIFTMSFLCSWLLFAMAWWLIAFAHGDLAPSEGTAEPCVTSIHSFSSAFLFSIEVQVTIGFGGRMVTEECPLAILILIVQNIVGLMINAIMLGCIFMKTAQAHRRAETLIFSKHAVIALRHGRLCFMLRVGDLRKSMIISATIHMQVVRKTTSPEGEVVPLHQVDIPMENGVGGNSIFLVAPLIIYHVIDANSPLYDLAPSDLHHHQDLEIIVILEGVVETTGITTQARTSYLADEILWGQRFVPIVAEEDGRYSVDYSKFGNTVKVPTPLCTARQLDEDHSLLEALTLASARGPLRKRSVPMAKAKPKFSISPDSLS

[20] = Intrinsic clearance in […] mouse liver microsomes at 2 mM; assay type: ADME, Microsome; conditions: read-out: CLH
Plasmodium berghei [21] = experiment: Antimalarial activity against Plasmodium berghei NK-65 infected in ICR mouse assessed as parasitemia level at 100 mg/kg, po administered day 3, 4 and 5 post infection measured up to day 30 by Geimsa staining; assay type: functional
Summary of the method: (§2)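 Female Swiss outbred ICR mice, 15–20 g, given 1 X 10^6 P. berghei NK-65 infected red cells from donor mice in plasma at day 0 (modified Thompson's test). Patent infection confirmed by tail blood smear on day 3. Oral single daily doses in 0.5% HEC on days 3, 4, 5. Vehicle controls. Survival recorded daily to day 30. Parasitemia from Giemsa thin films on days 3, 6, 13, 20, 27, counting ≥1000 cells.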

Plasmodium berghei [22] = experiment: Antimalarial activity against Plasmodium berghei NK-65 infected in ICR mouse assessed as survival rate at 100 mg/kg, po administered day 3, 4 and 5 post infection; assay type: functional; summary of the method: as §2
Plasmodium berghei [23] = experiment: Antimalarial activity against Plasmodium berghei NK-65 infected in ICR mouse assessed as parasitemia level at 200 mg/kg, po administered day 3, 4 and 5 post infection measured up to day 30 by Geimsa staining; assay type: functional; summary of the method: as §2
Plasmodium berghei [24] = experiment: Antimalarial activity against Plasmodium berghei NK-65 infected in ICR mouse assessed as survival rate at 200 mg/kg, po administered day 3, 4 and 5 post infection; assay type: functional; summary of the method: as §2
[25] = molecular target: Voltage-gated inwardly rectifying potassium channel KCNH2 (Homo sapiens, UniProt Q12809); experiment: Inhibition of human ERG by patch clamp assay
hERG = experiment: Therapeutic index, ratio of IC50 for human ERG to EC50 for Plasmodium falciparum K1; conditions: read-out: Ratio IC50/EC50

T1 sequence (P10635 whole entry): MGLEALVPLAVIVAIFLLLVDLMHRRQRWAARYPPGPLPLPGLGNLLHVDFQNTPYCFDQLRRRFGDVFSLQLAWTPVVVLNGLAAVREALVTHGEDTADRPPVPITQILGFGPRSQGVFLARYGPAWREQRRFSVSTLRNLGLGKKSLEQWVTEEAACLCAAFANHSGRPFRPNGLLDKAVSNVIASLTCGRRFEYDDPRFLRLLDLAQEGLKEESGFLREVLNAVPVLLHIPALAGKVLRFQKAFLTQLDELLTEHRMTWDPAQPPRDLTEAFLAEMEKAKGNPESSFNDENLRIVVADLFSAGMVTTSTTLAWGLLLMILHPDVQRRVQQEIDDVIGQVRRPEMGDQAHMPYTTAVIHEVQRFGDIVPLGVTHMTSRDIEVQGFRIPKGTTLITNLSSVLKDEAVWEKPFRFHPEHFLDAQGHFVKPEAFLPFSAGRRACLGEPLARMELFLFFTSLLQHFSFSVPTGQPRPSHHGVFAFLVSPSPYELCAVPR
Sequence of Voltage-gated inwardly rectifying potassium channel KCNH2 (Q12809 whole entry): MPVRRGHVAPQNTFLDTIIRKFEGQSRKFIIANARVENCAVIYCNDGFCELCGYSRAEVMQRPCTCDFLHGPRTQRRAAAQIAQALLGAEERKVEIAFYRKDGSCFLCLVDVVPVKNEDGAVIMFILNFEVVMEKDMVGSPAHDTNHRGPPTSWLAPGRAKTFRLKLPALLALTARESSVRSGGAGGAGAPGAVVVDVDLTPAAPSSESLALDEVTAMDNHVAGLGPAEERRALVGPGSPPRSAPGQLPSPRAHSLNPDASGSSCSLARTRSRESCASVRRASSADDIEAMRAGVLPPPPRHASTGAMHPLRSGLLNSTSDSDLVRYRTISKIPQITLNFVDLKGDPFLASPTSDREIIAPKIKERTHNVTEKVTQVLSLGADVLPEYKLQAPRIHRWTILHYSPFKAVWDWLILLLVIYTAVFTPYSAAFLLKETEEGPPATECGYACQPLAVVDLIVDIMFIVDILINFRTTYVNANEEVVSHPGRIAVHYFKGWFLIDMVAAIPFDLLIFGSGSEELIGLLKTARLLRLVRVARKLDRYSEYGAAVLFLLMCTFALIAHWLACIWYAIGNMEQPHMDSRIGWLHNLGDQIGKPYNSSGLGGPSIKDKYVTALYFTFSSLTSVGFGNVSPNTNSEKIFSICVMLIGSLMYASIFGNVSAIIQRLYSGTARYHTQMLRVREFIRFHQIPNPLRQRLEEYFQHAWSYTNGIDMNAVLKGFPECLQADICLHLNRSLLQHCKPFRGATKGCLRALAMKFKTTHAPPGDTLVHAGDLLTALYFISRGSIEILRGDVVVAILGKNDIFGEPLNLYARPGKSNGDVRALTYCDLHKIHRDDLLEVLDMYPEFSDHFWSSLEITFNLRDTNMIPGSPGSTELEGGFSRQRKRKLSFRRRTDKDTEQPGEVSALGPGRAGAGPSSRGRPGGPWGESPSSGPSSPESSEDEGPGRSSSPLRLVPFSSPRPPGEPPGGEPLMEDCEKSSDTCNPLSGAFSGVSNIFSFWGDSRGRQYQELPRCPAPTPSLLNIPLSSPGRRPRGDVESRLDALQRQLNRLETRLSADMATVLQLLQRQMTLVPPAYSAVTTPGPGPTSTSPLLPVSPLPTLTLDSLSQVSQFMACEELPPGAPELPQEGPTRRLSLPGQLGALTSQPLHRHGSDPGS

Q: What does the source list for `O=C(CCc1ccc(F)cc1)c1ccccc1OCC(O)CN1CCN(C(c2ccccc2)c2ccccc2)CC1` (centres undefined)?
A: Activity (Raji): Non-toxic; Vz/F (Mus musculus [1]): 1758 L/kg; Cmax (Mus musculus [2]): 92.4 nM; Activity (HEK293): Non-toxic; Vd/F [3]: 288 L/kg; Tmax (Mus musculus [4]): 0.5 h; % activity remaining at 20 min, 1 µM (CYP2D6 [5]): 83%; EC50 (Plasmodium falciparum [6]): 0.1 µM; EC90 (Plasmodium falciparum [6]): 0.21 µM; AUC (Mus musculus [7]): 5.67 µM·h; solubility at 18 h, 10000 µM [8]: 0.6 µM (≈ 0.332 µg/mL); Activity (BJ): Non-toxic; Cmax (Mus musculus [9]): 1140 nM; Tmax (Mus musculus [10]): 1 h; AUC (Mus musculus [11]): 0.298 µM·h; % activity remaining at 20 min, 10 µM (CYP2D6 [12]): 76%; AUC (Mus musculus [13]): 4.08 µM·h; EC50 (Plasmodium falciparum [14]): 0.16 µM; EC90 (Plasmodium falciparum [14]): 0.45 µM; Cmax (Mus musculus [15]): 861 nM; Tmax (Mus musculus [16]): 0.5 h; permeability ([17]; BLD = below limit of detection): BLD; Vd/F [18]: 370 L/kg; Activity (HepG2): Non-toxic

Q: Which results are given for `O=C(CCc1ccccc1)c1cc(F)ccc1OCC(O)CN1CCN(C(c2ccccc2)c2ccccc2)CC1` (centres undefined)?
A: Activity (Raji): Non-toxic; IC50 [19]: > 5 µM; CLint scaled [20]: 34 mL/min/kg; Cmax (Mus musculus [2]): 98.7 nM; Activity (HEK293): Non-toxic; Vd/F [3]: 276 L/kg; EC90 (Plasmodium falciparum [6]): 0.31 µM; AUC (Mus musculus [7]): 6.17 µM·h; solubility at 18 h, 10000 µM [8]: 0.2 µM (≈ 0.111 µg/mL); Activity (BJ): Non-toxic; Cmax (Mus musculus [9]): 908 nM; Tmax (Mus musculus [10]): 1 h; EC90 (Plasmodium falciparum [14]): 0.66 µM; Tmax (Mus musculus [16]): 1 h; permeability [17]: 0.8 ×10⁻⁶ cm/s; Activity (HepG2): Non-toxic

Q: For `O=C(CCc1ccccc1)c1ccccc1OCC(O)CN1CCN(C(c2ccccc2)c2ccccc2)CC1` (centres undefined), which Activity (Plasmodium berghei [21]) is on record?
A: Its Activity is 53.6%.

Q: And the MST (Plasmodium berghei [22])?
A: Its MST is 7 days.

Q: What about the Activity (Raji) of the same molecule?
A: The Activity was “Non-toxic”.

Q: What about the Vz/F (Mus musculus [1]) of the same molecule?
A: Its Vz/F is 2020 L/kg.

Q: What about the CLint scaled [20] of the same molecule?
A: Its CLint scaled is 70 mL/min/kg.

Q: What about the Cmax (Mus musculus [2]) of the same molecule?
A: The Cmax was 73.7 nM.

Q: What about the Activity (HEK293) of the same molecule?
A: The Activity was “Non-toxic”.

Q: What about the Vd/F [3] of the same molecule?
A: The Vd/F was 603 L/kg.

Q: What about the Tmax (Mus musculus [4]) of the same molecule?
A: The Tmax was 1 h.

Q: What about the % activity remaining at 20 min, 1 µM (CYP2D6 [5]) of the same molecule?
A: The % activity remaining at 20 min, 1 µM was 76%.

Q: What about the EC90 (Plasmodium falciparum [6]) of the same molecule?
A: Its EC90 is 0.1 µM.

Q: And the AUC (Mus musculus [7])?
A: Its AUC is 3.1 µM·h.

Q: What about the solubility at 18 h, 10000 µM [8] of the same molecule?
A: Its solubility at 18 h, 10000 µM is 0.1 µM (≈ 0.0535 µg/mL).

Q: What about the Activity (Plasmodium berghei [23]) of the same molecule?
A: Its Activity is 55.3%.

Q: What about the Activity (BJ) of the same molecule?
A: Its Activity is “Non-toxic”.

Q: What about the Cmax (Mus musculus [9]) of the same molecule?
A: The Cmax was 667 nM.

Q: And the MST (Plasmodium berghei [24])?
A: Its MST is 7 days.

Q: And the Tmax (Mus musculus [10])?
A: The Tmax was 0.5 h.

Q: What about the AUC (Mus musculus [11]) of the same molecule?
A: The AUC was 0.249 µM·h.

Q: And the % activity remaining at 20 min, 10 µM (CYP2D6 [12])?
A: The % activity remaining at 20 min, 10 µM was 59%.

Q: What about the AUC (Mus musculus [13]) of the same molecule?
A: Its AUC is 3.37 µM·h.

Q: What about the IC50 [25] of the same molecule?
A: Its IC50 is 2.6 µM.

Q: What about the EC90 (Plasmodium falciparum [14]) of the same molecule?
A: Its EC90 is 0.09 µM.

Q: What about the Cmax (Mus musculus [15]) of the same molecule?
A: The Cmax was 598 nM.

Q: And the selectivity ratio (hERG)?
A: The selectivity ratio was 26.

Q: And the Tmax (Mus musculus [16])?
A: The Tmax was 1 h.

Q: And the permeability [17]?
A: Its permeability is 2.3 ×10⁻⁶ cm/s.

Q: What about the Vd/F [18] of the same molecule?
A: The Vd/F was 318 L/kg.

Q: What about the Activity (HepG2) of the same molecule?
A: The Activity was “Non-toxic”.
